Assays:
MCF7 [1] = experiment: Cytotoxicity against multidrug resistant human MCF7 cells cultured in vinblastine containing medium assessed as growth inhibition after 72 hrs by SRB assay; format: functional, cell-based; conditions: MCF7, 72 h
How it was run: (§1)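 Cells in log phase, grown in RPMI 1640 with 10% FBS at 37 °C, 5% CO2, humidified, were exposed in triplicate to test samples at 0.2−25 μg/mL for 72 h. Growth was read by sulforhodamine B staining. IC50 is the concentration giving 50% growth inhibition relative to untreated control, taken from a semilog plot of concentration (μg/mL) against % inhibition. Vinblastine served as positive control.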

MCF7 [2] = experiment: Cytotoxicity against vinblastine-sensitive human MCF7 cells assessed as growth inhibition after 72 hrs by SRB assay; format: functional, cell-based; conditions: MCF7, 72 h; how it was run: as §1
MCF7 [3] = experiment: Cytotoxicity against multidrug resistant human MCF7 cells cultured in vinblastine free medium assessed as growth inhibition after 72 hrs by SRB assay; format: functional, cell-based; conditions: MCF7, 72 h; how it was run: as §1
MDA-MB-231 = experiment: Cytotoxicity against human MDA-MB-231 cells assessed as growth inhibition after 72 hrs by SRB assay; format: functional, cell-based; conditions: MDA-MB-231, 72 h; how it was run: as §1
HeLa = experiment: Cytotoxicity against human HeLa cells assessed as growth inhibition after 72 hrs by SRB assay; format: functional, cell-based; how it was run: as §1
Homo sapiens [4] = species: Homo sapiens; experiment: (§2) Inhibition of multidrug resistance efflux pump in multidrug resistant human MCF7 cells cultured in vinblastine free medium assessed as potentiation of vinblastine-induced cytotoxicity by measuring fold reduction in vinblastine IC50 at 25 ug/ml after 72 hrs by SRB assay relative to vinblastine alone
How it was run: (§3)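 MCF-7/Vin− cells were a stock of the resistant line maintained in vinblastine-free medium.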

HCT-116 = experiment: Cytotoxicity against human HCT116 cells assessed as growth inhibition after 72 hrs by SRB assay; format: functional, cell-based; conditions: HCT-116, 72 h; how it was run: as §1
HCT-15 = experiment: Cytotoxicity against human HCT15 cells assessed as growth inhibition after 72 hrs by SRB assay; format: functional, cell-based; conditions: HCT-15, 72 h; how it was run: as §1
Homo sapiens [5] = species: Homo sapiens; experiment: as §2, with “containing” for “free”
How it was run: (§4)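 MCF-7/Vin+ resistant cells were kept in medium containing 0.192 μg/mL vinblastine to hold resistance.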

MCF7 [6] = experiment: Potentiation of vinblastine-induced cytotoxicity against vinblastine-sensitive human MCF7 cells assessed as fold reduction in vinblastine IC50 at 25 ug/ml after 72 hrs by SRB assay relative to vinblastine alone; format: functional
How it was run: (§5)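 Modulation assay in sensitive MCF-7 or resistant MCF-7/Vin cells. Cells received vinblastine at 0.00064−10 μg/mL, alone or with glycolipid at 25 or 5 μg/mL, for 72 h. Read-out was SRB, and vinblastine IC50 was derived as in the cytotoxicity assay. Reversal fold = IC50 of vinblastine alone / IC50 with glycolipid. Reserpine at 5 μg/mL served as positive control. Values are mean ± SD of three independent experiments.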

Homo sapiens [7] = species: Homo sapiens; experiment: as §2, with “containing” for “free”, “5” for “25”; how it was run: as §4
MCF7 [8] = experiment: Potentiation of vinblastine-induced cytotoxicity against vinblastine-sensitive human MCF7 cells assessed as fold reduction in vinblastine IC50 at 5 ug/ml after 72 hrs by SRB assay relative to vinblastine alone; format: functional; how it was run: as §5
Homo sapiens [9] = species: Homo sapiens; experiment: Inhibition of multidrug resistance efflux pump in multidrug resistant human MCF7 cells cultured in vinblastine free medium assessed as potentiation of vinblastine-induced cytotoxicity by measuring fold reduction in vinblastine IC50 at 5 ug/ml after 72 hrs by SRB assay relative to vinblastine alone; how it was run: as §3

SMILES	IC50 (MCF7 [1]) [µM]	IC50 (MCF7 [2]) [µM]	IC50 (MCF7 [3]) [µM]	IC50 (MDA-MB-231) [µM]	IC50 (HeLa) [µM]	fold change (FC) (Homo sapiens [4])	IC50 (HCT-116) [µM]	IC50 (HCT-15) [µM]	fold change (FC) (Homo sapiens [5])	fold change (FC) (MCF7 [6])	fold change (FC) (Homo sapiens [7])	fold change (FC) (MCF7 [8])	fold change (FC) (Homo sapiens [9])
CC[C@@]1(O)C(=O)OCc2c1cc1n(c2=O)Cc2cc3ccccc3nc2-1 [CAMPTOTHECIN]	< 0.0018	< 0.0018	< 0.0018	–	–	–	–	–	–	–	–	–	–
C/C=C(\C)C(=O)O[C@@H]1[C@H](O)[C@@H](O)[C@H](O[C@@H]2[C@@H](O)[C@@H](OC(=O)/C(C)=C/C)[C@H](O[C@H]3[C@@H]4O[C@H]5[C@H](O[C@@H](CCCCC)CCCCCCCCCC(=O)O[C@H]3[C@H](O)[C@@H](CO)O4)O[C@H](C)[C@@H](O)[C@@H]5O)O[C@H]2C)O[C@@H]1C	17	8	16.3	11.6	9.6	> 1980	15.9	9.8	> 2520	>87	–	–	–
CCC[C@H]1CCCCCCCCCC(=O)O[C@H]2[C@H](O[C@H]3[C@H](O)[C@@H](C)O[C@@H](O[C@H]4[C@H](O1)O[C@H](C)[C@@H](O)[C@@H]4O)[C@@H]3O[C@@H]1O[C@@H](C)[C@H](OC(C)=O)[C@@H](O)[C@H]1O)O[C@H](C)[C@@H](O)[C@@H]2OC(=O)[C@H](C)[C@@H](C)O	> 20	> 20	> 20	> 20	> 20	322	> 20	> 20	201	34	–	–	–
C/C=C(\C)C(=O)O[C@H]1[C@H](O[C@H]2[C@@H]3O[C@H]4[C@H](O[C@@H](CCC)CCCCCCCCCC(=O)O[C@H]5[C@H](O[C@H]6[C@H](OC[C@@H](O3)[C@@H](O)[C@@H]2O)O[C@H](C)[C@@H](O)[C@@H]6O)O[C@@H](C)[C@H](O)[C@H]5O)O[C@H](C)[C@@H](O)[C@@H]4O)O[C@@H](C)[C@H](O)[C@H]1O	> 20	> 20	> 20	> 20	> 20	1700	> 20	> 20	3	4	–	–	–
COC(=O)[C@H]1[C@H]2C[C@@H]3c4[nH]c5cc(OC)ccc5c4CCN3C[C@H]2C[C@@H](OC(=O)c2cc(OC)c(OC)c(OC)c2)[C@@H]1OC [RESERPINE]	–	–	–	–	–	–	–	–	–	–	3	11	20
C/C=C(\C)C(=O)O[C@@H]1[C@H](O)[C@@H](O)[C@H](O[C@@H]2[C@@H](O)[C@@H](OC(=O)/C(C)=C/C)[C@H](O[C@H]3[C@@H]4O[C@H]5[C@H](O[C@@H](CCC)CCCCCCCCCC(=O)O[C@H]3[C@H](O)[C@@H](CO)O4)O[C@H](C)[C@@H](O)[C@@H]5O)O[C@H]2C)O[C@@H]1C	> 20	15.1	> 20	> 20	17.4	5	15.1	14.3	> 2520	>87	–	–	–
C/C=C(\C)C(=O)O[C@H]1[C@@H]2O[C@H]3[C@H](O[C@@H](CCC)CCCCCCCCCC(=O)O[C@@H]4[C@@H](O)[C@H](C)O[C@@H](O[C@H]5[C@H](O)[C@@H](C)O[C@@H](O[C@H]([C@H]1O)[C@H](C)O2)[C@@H]5O[C@@H]1O[C@@H](C)[C@H](O)[C@@H](O)[C@H]1OC(=O)[C@H](C)[C@@H](C)O)[C@@H]4O)O[C@H](C)[C@@H](O)[C@@H]3O	> 20	> 20	> 20	> 20	> 20	283	> 20	> 20	3	37	–	–	–
Cc1c2ccncc2c(C)c2c1[nH]c1ccccc12 [ELLIPTECINE]	2	–	1.6	–	–	–	–	–	–	–	–	–	–
CC[C@]1(O)C[C@@H]2CN(CCc3c([nH]c4ccccc34)[C@@](C(=O)OC)(c3cc4c(cc3OC)N(C)[C@H]3[C@@](O)(C(=O)OC)[C@H](OC(C)=O)[C@]5(CC)C=CCN6CC[C@]43[C@@H]65)C2)C1 [VINBLASTINE]	1.3	0.06	1.1	0.01	0.002	–	0.05	0.06	–	–	–	–	–
COc1cc([C@@H]2c3cc4c(cc3[C@H](O)[C@H]3COC(=O)[C@H]23)OCO4)cc(OC)c1OC [PODOFILOX]	0.3	0.02	0.2	–	–	–	–	–	–	–	–	–	–
CCC[C@H]1CCCCCCCCCC(=O)O[C@H]2[C@H](OC[C@H]3O[C@@H](O[C@H]4[C@H](O1)O[C@H](C)[C@@H](O)[C@@H]4O)[C@H](O[C@@H]1O[C@@H](C)[C@H](OC(C)=O)[C@@H](O)[C@H]1O)[C@@H](O)[C@@H]3O)O[C@H](C)[C@@H](O)[C@@H]2OC(=O)[C@H](C)[C@@H](C)O	> 20	> 20	> 20	> 20	> 20	1	> 20	> 20	2	4	–	–	–
COc1cc2c(c(OC)c1OC)-c1ccc(OC)c(=O)cc1[C@@H](NC(C)=O)CC2 [COLCHICINE]	2.8	0.05	2.8	–	–	–	–	–	–	–	–	–	–

Source: ChEMBL document CHEMBL3994597, “Resin Glycosides from Ipomoea alba Seeds as Potential Chemosensitizers in Breast Carcinoma Cells” (J Nat Prod, 2016)
